Our source for the Kd values is PMC7649717 (Analytical chemistry, 2020).

Holding throughout (assay): isothermal titration calorimetry
What all share (settings): PBS, 298 K, 30 μM protein; GFP fusion
(In ITC the heat of successive injections is recorded.)

The target of assay [1] is T1, GFP-RBP(L19A); ribose binding protein (RBP) (Escherichia coli, UniProt P02925, L44A/Q260A).
T1 sequence (P02925 26-296 L44A/Q260A): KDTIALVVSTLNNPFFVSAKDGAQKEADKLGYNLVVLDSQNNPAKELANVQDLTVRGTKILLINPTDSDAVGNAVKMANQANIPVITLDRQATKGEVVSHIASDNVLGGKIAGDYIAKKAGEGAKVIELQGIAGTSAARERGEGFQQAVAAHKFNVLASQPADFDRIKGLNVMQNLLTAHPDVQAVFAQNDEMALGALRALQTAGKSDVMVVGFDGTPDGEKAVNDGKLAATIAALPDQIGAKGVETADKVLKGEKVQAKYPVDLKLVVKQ

Assay [2] concerns the target T2, GFP-RBP(L19A); ribose binding protein (RBP) (Escherichia coli, UniProt P02925, L44A/T160A/Q260A).
T2 sequence (P02925 26-296 L44A/T160A/Q260A): T1 sequence (P02925 26-296 L44A/Q260A) with T135A

The target in assay [3] is T3, GFP-RBP(L19A); ribose binding protein (RBP) (Escherichia coli, UniProt P02925, L44A).
T3 sequence (P02925 26-296 L44A): T1 sequence (P02925 26-296 L44A/Q260A) with A235Q
The procedure, abridged:
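GFP-RBP(L19A) expressed in E. coli BL21(DE3) and Ni-affinity purified with on-column 8 M urea unfolding and refolding to strip endogenous ribose, then size-exclusion in PBS. ITC at 298 K: cell held 30 μM protein in PBS against a deionized water reference; ribose at 10x protein concentration in PBS. Kd came from nonlinear regression fits of the binding isotherms.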

Numbering of substitutions follows the chain as printed.

The term Kd denotes the free concentration of one partner at which half of the binding sites on the other are occupied at equilibrium, for simple one-to-one binding. A high value points to a looser complex.

In the case of `OC1OC[C@@H](O)[C@@H](O)[C@H]1O` (stereo partly drawn) [ribose], the Kd in assay [1] was 10 µM; in assay [2] it was 130 µM; in assay [3] it was 0.3 ± 0.1 µM.
